Activation data for 29 molecules are collected here from PubChem BioAssay AID2445 (The Scripps Research Institute Molecular Screening Center, 2010).

Among all 320,000 compounds or so, about 200 (0.062%) were called active. The entries come from a sample that favours actives as a whole. Unmarked numbers belong to inactive results.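 The calls were made as follows: active = activation above that plate's cutoff, the mean activation of tested compounds plus 3 SD (cut at about 6.6% in these data, passing the limit was not always enough); inactive = the rest.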

Oxytocin receptor (Homo sapiens), sequence (P30559 whole entry, looked up): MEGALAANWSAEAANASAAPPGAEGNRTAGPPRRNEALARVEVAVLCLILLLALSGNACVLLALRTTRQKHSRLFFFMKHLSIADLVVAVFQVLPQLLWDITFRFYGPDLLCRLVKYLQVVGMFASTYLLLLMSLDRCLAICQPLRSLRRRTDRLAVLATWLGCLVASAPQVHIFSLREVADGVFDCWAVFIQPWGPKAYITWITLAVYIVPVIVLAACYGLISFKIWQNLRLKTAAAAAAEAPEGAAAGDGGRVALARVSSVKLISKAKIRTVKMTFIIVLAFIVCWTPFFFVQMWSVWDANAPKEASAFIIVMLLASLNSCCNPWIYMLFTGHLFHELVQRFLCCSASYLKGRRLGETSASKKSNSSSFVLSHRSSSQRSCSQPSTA

This assay has as its target Oxytocin receptor (Homo sapiens) (UniProt P30559). Briefly: enhancers of oxytocin-evoked OXTR calcium signal – fluorescence, CHO-OTR cells, Fluo-8 calcium, primary screen (AID 2445).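 Also: 100% uses oxytocin at 75 nM as the full agonist control.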 The note with it: Fluo-8 calcium fluorescence, potentiator mode, at 3 µM, stronger effect = higher value, 0% = oxytocin EC15, 100% = EC100. The procedure, abridged: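 Assay system: CHO cell line stably expressing human OTR. Reagent: EC15 oxytocin agonist. Dosing: single dose, 3.0 µM nominal final compound concentration. Timing: compound 6 min at room temperature before oxytocin, 100 s read. Signal: kinetic Fluo-8 calcium fluorescence. Controls: oxytocin EC15 low and EC100 high.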
For `COc1ccc([C@H]2[C@H](C(C)=O)N3N=Cc4ccccc4C3C23C(=O)OC(C)(C)OC3=O)cc1` (some centres undefined), the activation was -5.56%.

For `CSc1ncccc1C(=O)OCc1ccc(Br)cc1`, the activation is -14.7%.

As for `COC(=O)c1ccc(C2CC(=O)Nc3cc(OC)c(OC)cc32)cc1` (centres undefined), the activation was -2.55%.

Take `CC1CCC(NS(=O)(=O)c2ccc3c(c2)CC(=O)N3)CC1` (centres undefined): the activation is -7.03%.

With `COc1ccc(OCC(=O)Nc2nnc(-c3ccco3)s2)cc1`, the activation was -4.78%.

`Cc1c(CN2CCC(CO)(CCOc3ccccc3)CC2)[nH]c2ccc(Cl)cc12`: the activation is -15%.

Consider `Cc1cc(C)cc(N(CC(=O)NC2CCCC2)C(=O)CCC(=O)Nc2cc(C)on2)c1`, for which the activation is -12.7%.

Consider `Cc1ccc(S(=O)(=O)Nc2nc(CN3CCOCC3)nc3sc(C)c(C)c23)cc1`, for which the activation is 4.74%.

Regarding `Cn1cccc1C(=O)N1CCc2ccccc2C1`, the activation was -4.4%.

Turning to `Cc1ccc(N2C(=O)CN=C2Nc2nc(C)cc(C)n2)cc1`, the activation was -1.27%.

In the case of `O=C(NCCCN1CCCCC1)C1CCCN(c2ncnc3c2nc2n3CCCCC2)C1` (centres undefined), the activation is -5.62%.

With `CC1CCCC(NC(=O)CSc2nccn2C)C1C` (centres undefined), the activation was -21.1%.

In the case of `Cc1cc(NC(=O)Nc2c[nH]c(=O)[nH]c2=O)ccc1Br`, the activation was -3.04%.

For the molecule `C=CCN(N=Nc1cccc([N+](=O)[O-])c1)c1cccc([N+](=O)[O-])c1`, the activation is -14.2%.

`O=C(Nc1ccc(F)cc1F)N1CCCN(CCOc2ccccc2)CC1`: the activation is -5.95%.

Turning to `Cn1c(N)c(C(=O)COC(=O)c2ccccc2NCc2ccco2)c(=O)n(C)c1=O`, the activation is -14.4%.

For `CCOC(=O)N1CCN(Cc2oc(CO)cc(=O)c2O)CC1`, the activation is -9.68%.

In the case of `CCCCNc1c(-c2cccc(Sc3ccc(OC)cc3)c2)nc2ccccn12`, the activation was -2.7%.

For the molecule `CCOc1ccc(C(=O)Nc2cc(Cl)ccc2-n2cncn2)cc1OC`, the activation was 3.32%.

In the case of `COCCN(C(=S)Nc1cccc(Cl)c1C)C(C)c1ccco1` (centres undefined), the activation is 2.23%.

On to `Cc1c(Cl)cccc1NC(=O)[C@@]1(CC(=O)O)CC(/C=C/c2ccccc2)=NO1`, for which the activation was -10.7%.

Consider `CCCC(NC(=O)c1ccccc1)c1nc2ccccc2n1Cc1ccc(C(=O)OC)o1` (centres undefined), for which the activation was 4.77%.

Turning to `CCCCNc1c(-c2ccc(OC)c(Sc3ccc(OC)cc3)c2)nc2ccc(Cl)cn12`, the activation was 13.1% (active).

Take `Cc1ccc(N2C(=O)C3C(c4ccccc4)(C2=O)C3(c2ccccc2)c2ccccc2)cc1` (centres undefined): the activation was -5.54%.

On to `Cc1cccc(OCC(O)CN2CCN(S(=O)(=O)c3ccc(C)cc3C)CC2)c1` (centres undefined), for which the activation is -12%.

As for `COc1ccc(Br)c2c1C(=O)CC2`, the activation was -5.51%.

On to `COc1ccc(S(=O)(=O)N2CCOC2CNC(=O)C(=O)NCc2ccncc2)cc1C` (centres undefined), for which the activation is 2.91%.

With `CC1CN(CC(=O)NC(C)c2ccccc2)CC(C)O1` (centres undefined), the activation is -2.73%.

Take `O=C(CSc1n[nH]c(-c2cccnc2)n1)Nc1ccc(Cl)cc1`: the activation was -11%.
